Test results taken from ChEMBL document CHEMBL1133526, “Molecular simplification of 1,4-diazabicyclo[4.3.0]nonan-9-ones gives piperazine derivatives that maintain high nootropic activity” (2000).
Where “and” joins values, the source holds several entries; their conditions need not be identical. Identical values can stand only once.

Tests used:
Assay type in all cases: functional
[1] = species: Mus musculus; assay: (§1) Change in entry latency expressed as [(entry latency on day 2)-(entry latency on day 1)]
[2] = tested on: Mus musculus; assay: Minimum effective dose administered subcutaneously in mouse, activity given with reference to piracetam; conditions: Mus musculus, sc; read-out: MED
Summary of the method: (§2)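 Mouse passive avoidance with scopolamine-induced amnesia (1.5 mg/kg ip after training; 40 cm fall into 10 °C water as punishment). Compounds are given sc in 1:10 dilution steps 20 min before training, in saline or DMSO/H2O. […] Piracetam is the ip reference.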

[3] = tested on: Mus musculus; assay: Nootropic effect of the compound, when administered subcutaneously, on mouse passive Avoidance test, using Scopolamine as Amnesic drug on 1 st day
[4] = tested on: Mus musculus; assay: Nootropic effect of the compound, when administered subcutaneously, on mouse passive Avoidance test, using Scopolamine as Amnesic drug on 2 nd day
[5] = species: Mus musculus; assay: as §1; remark: listed apart in the source
Summary of the method: (§3)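 Mouse passive avoidance test using a light/dark box. Entering the dark side drops the mouse 40 cm into 10 °C water. Training is on day 1 and retention 24 h later. Test drug is given sc 20 min before training, in saline or DMSO/H2O vehicle. […] Mice not entering within 60 s are excluded. Retention latency is capped at 120 s. Δ = day 2 − day 1 latency.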

[6] = tested on: Mus musculus; assay: Nootropic effect of the compound, when administered subcutaneously, on mouse passive Avoidance test, using Scopolamine as Amnesic drug on 2 nd day; dose is limited by solubility problems; summary of the method: as §3
[7] = tested on: Mus musculus; assay: Minimum effective dose administered intraperitoneally in mouse passive avoidance test; conditions: ip, read-out: MED
[8] = tested on: Mus musculus; assay: Minimum effective dose administered subcutaneously in mouse, activity given with reference to piracetam, dose administered is limited by solubility problems; conditions: sc, read-out: MED; summary of the method: as §2
[9] = tested on: Mus musculus; assay: Minimum effective dose administered subcutaneously in mouse passive avoidance test; conditions: sc, read-out: MED; summary of the method: as §2
[10] = species: Mus musculus; assay: Change in entry latency expressed as [(latency on day 2)-(latency on day 1)]; summary of the method: as §3
[11] = tested on: Mus musculus; assay: Effect of 0.1 mg/kg compound in the presence of saline on Amnesia in mouse passive Avoidance test on 1st day
Summary of the method: (§4)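 Mouse passive avoidance without an amnesic agent. Compound is given ip at 0.1 mg/kg 20 min before training, followed by saline. Entry latency into the dark compartment (punishment: 40 cm fall into 10 °C water) is recorded on day 1 and in retention 24 h later, capped at 120 s. Compared with saline controls.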

[12] = tested on: Mus musculus; assay: Effect of 0.1 mg/kg compound in the presence of saline on Amnesia in mouse passive Avoidance test on 2nd day, ip; conditions: route intraperitoneal; summary of the method: as §4
[13] = tested on: Mus musculus; assay: Effect of 0.1 mg/kg compound on Amnesia induced by Baclofen (2 mg/Kg ip) in mouse passive Avoidance test on 1 st day at 0.1 mg/kg, ip
Summary of the method: (§5)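 Mouse passive avoidance. Compound is given ip 20 min before training. Diphenhydramine (20 mg/kg ip) or baclofen (2 mg/kg ip) is injected immediately after training. Entry latency into the dark, water-pitfall compartment is measured on day 1 and 24 h later, capped at 120 s. Compared with amnesic-only mice.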

[14] = tested on: Mus musculus; assay: Effect of 0.1 mg/kg compound on Amnesia induced by diphenhydramine (20 mg/Kg) in mouse passive Avoidance test on 1st day (no. of animals = 12); summary of the method: as §5
[15] = tested on: Mus musculus; assay: Effect of 0.1 mg/kg compound on Amnesia induced by diphenhydramine (20 mg/Kg) in mouse passive Avoidance test on 1st day; (no. of animals = 11); summary of the method: as §5
[16] = tested on: Mus musculus; assay: Effect of 0.1 mg/kg compound on Amnesia induced by diphenhydramine (20 mg/Kg) in mouse passive Avoidance test on 2 nd day (no. of animals = 11); summary of the method: as §5
[17] = tested on: Mus musculus; assay: Effect of 0.1 mg/kg compound on Amnesia induced by diphenhydramine (20 mg/Kg) in mouse passive Avoidance test on 2 nd day (no. of animals = 12); summary of the method: as §5
[18] = tested on: Mus musculus; assay: Effect of compound on Amnesia induced Clonidine (0.125 mg/kg) in mouse passive Avoidance test on 1st day at 0.1 mg/kg, ip; conditions: route intraperitoneal
Summary of the method: (§6)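 Mouse passive avoidance. Compound is given ip 20 min before training. Clonidine (0.125 mg/kg ip) is injected 60 min before training. Entry latency into the dark compartment (40 cm fall into 10 °C water) is measured on day 1 and 24 h later, capped at 120 s. Compared with clonidine-only mice.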

[19] = tested on: Mus musculus; assay: Effect of compound on Amnesia induced Clonidine (0.125 mg/kg) in mouse passive Avoidance test on 2 nd day at 0.1 mg/kg, ip; conditions: route intraperitoneal; summary of the method: as §6
[20] = tested on: Mus musculus; assay: Effect of compound on Amnesia induced by Baclofen (2 mg/Kg ip) in mouse passive Avoidance test on 2 nd day at 0.1 mg/kg, ip; conditions: route intraperitoneal; summary of the method: as §5

CC(=O)N1CCN(S(=O)(=O)c2ccccc2)CC1
Entry latency [1]: 86.5 s | minimal effective dose [2]: 0.01 mg/kg | Entry latency [3]: 17.5 s | Entry latency [4]: 104 s

CC(=O)N1CCN(C(=O)c2ccccc2)CC1
Change in entry latency [5]: 107.7 s | minimal effective dose [2]: 10 mg/kg | Entry latency [3]: 11.3 s | Entry latency [6]: 119 s

CN1[C@@H]2C[C@@H](OC(=O)[C@H](CO)c3ccccc3)C[C@H]1[C@@H]1O[C@@H]12 [SCOPOLAMINE]
minimal effective dose [7]: 1.5 mg/kg

CCC(=O)N1CCN(C(=O)c2ccc(C)cc2)CC1
minimal effective dose [8]: > 1 mg/kg

CCCCCC(=O)N1CCN(S(=O)(=O)c2ccc(F)cc2)CC1
Entry latency [1]: 64.9 s | minimal effective dose [9]: 1 mg/kg | Entry latency [3]: 16.6 s | Entry latency [4]: 81.5 s

CCC(=O)N1CCN(S(=O)(=O)c2ccc(Cl)cc2)CC1
minimal effective dose [9]: > 0.1 mg/kg

CCC(=O)N1CCN(S(=O)(=O)c2ccc(OC)cc2)CC1
minimal effective dose [8]: > 1 mg/kg

CN1C2CC(OC(=O)C(CO)c3ccccc3)CC1C1OC12.NC(=O)CN1CCCC1=O (configuration not stated)
Entry latency [1]: 91.2 s | Entry latency [3]: 17.6 s | Entry latency [4]: 108.8 s | minimal effective dose [7]: 30 mg/kg

CCC(=O)N1CCN(S(=O)(=O)c2ccc(C)cc2)CC1
Entry latency [1]: 72 s | minimal effective dose [9]: 10 mg/kg | Entry latency [3]: 16.6 s | Entry latency [4]: 88.6 s

CC1C[C@@H]2CN(C(=O)c3ccccc3)CCN2C1=O (stereo in doubt; endo)
minimal effective dose [2]: 1 mg/kg

CCC(=O)N1CCN(C(=O)c2ccc([N+](=O)[O-])cc2)CC1
Change in entry latency [5]: 85.5 s | minimal effective dose [2]: 1 mg/kg | Entry latency [3]: 18.8 s | Entry latency [4]: 104.3 s

CCC(=O)N1CCN(S(=O)(=O)c2ccc([N+](=O)[O-])cc2)CC1
minimal effective dose [8]: > 0.1 mg/kg

CCC(=O)N1CCN(C(=O)c2ccccc2)CC1
Change in entry latency [5]: 71 s and 69.1 s and 68.5 s and 67 s | Change in entry latency [10]: 56 s and 63.8 s | Entry latency [11]: 17.2 s | Entry latency [12]: 86.3 s | Entry latency [13]: 17.2 s | Entry latency [14]: 14.4 s | Entry latency [15]: 15.8 s | Entry latency [16]: 84.3 s | Entry latency [17]: 81.4 s | minimal effective dose [2]: 0.001 mg/kg | Entry latency [18]: 15 s | Entry latency [19]: 78.8 s | Entry latency [20]: 73.2 s | Entry latency [3]: 20.5 s | Entry latency [4]: 91.5 s

CCCCC(=O)N1CCN(S(=O)(=O)c2ccc(F)cc2)CC1
minimal effective dose [9]: > 0.1 mg/kg

CCCC(=O)N1CCN(S(=O)(=O)c2ccc(F)cc2)CC1
minimal effective dose [9]: > 10 mg/kg
